Assay: Toxicity liver stage against HepG2, at 10uM
Type: cell-based
Design: test concentration 10 uM, cell line HepG2-A16-CD81EGFP
Conditions: human, HepG2-A16-CD81EGFP cells; read-out: INHIBITION
Method in brief: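 Uninfected HepG2-A16-CD81EGFP cells, 3 × 10^3 per well, 1536-well, plated on prespotted compound at 10 μM final, parasite-free screening media added to match infected plates; puromycin 10 μM positive, DMSO 0.5% negative; run in parallel with 48 h PbLuc assay at 37 °C, 5% CO2; viability by CellTiter-Glo luminescence, normalized to controls.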

Row | SMILES | cytotoxicity at 10 µM [%]
1 | Cc1ncsc1-c1cc(C(=O)NCCO)ccn1 | -6.58
2 | Cc1ccccc1CN1CC[C@H]2C[C@H](C(=O)N(C)C)O[C@H]2C1 | 4.36
3 | CC1=C[C@@H](CN2CCC(O)CC2)[C@H](C(C)C)C[C@H]1Cc1nnc(C)o1 | 0.788
4 | COc1cccc(OCC2CCCN(C(=O)c3cnc(C)nc3O)C2)c1 (stereo not given) | -15.8
5 | Cc1cc(C(=O)N2CC[C@@]3(O)CCN(S(C)(=O)=O)C[C@H]3C2)c(C)n1C | -8
6 | Cc1cnc(C(=O)N2CCCC(c3nccn3Cc3cscn3)C2)cn1 (stereo not given) | -7.92
7 | COCCn1ccc(NCc2cc3cc(F)ccc3o2)n1 | -8.78
8 | Nc1nc(NCCO)cc(N2CCc3c([nH]c4ccccc34)C2)n1 | 11.9
9 | CC1(C)OC(=O)N(CCCC(=O)c2ccc(F)cc2)C1=O | -4.87
10 | COc1ncccc1CN1CCc2[nH]cnc2C1CCSC (stereo not given) | -13.7
11 | Cc1cccc2c1CCN(c1cc(N3CCCC3CO)ncn1)C2 (stereo not given) | -3.44
12 | CC(C)c1n[nH]c(C2CN(C(=O)c3csnn3)CCO2)n1 (stereo not given) | -4.89
13 | c1cnc2[nH]c(C3CCNCC3)c(CN3CCOCC3)c2c1 | 1.82
14 | Cc1nc[nH]c1CNCc1cccnc1N(C)C1CCCCC1 | 5.32
15 | O=C1CCCN1CCCNCc1cc(O)c2cccc(F)c2n1 | -1.16
16 | c1cnnc(N2CCCC(NCc3ccc(-n4cncn4)cc3)C2)c1 (stereo not given) | -3.14
17 | Cc1nn(C2CCCC2)c2nc(C(C)(C)CN3CCN(C)CC3)[nH]c12 | -6.61
18 | Cc1ccc(-n2ccnc2)c(C(=O)NCCCN(C)C)c1 | -152
19 | Oc1nc(N2CCOCC2)nc2nccc(-c3ccccn3)c12 | 7.52
20 | O=C([C@@H]1CCO[C@@H]2CCN(Cc3ccco3)C[C@H]21)N1CCCCO1 | 9.76
21 | CN1CCO[C@@H]2CN(S(=O)(=O)c3cccnc3)C[C@@H]2C1 | 6.17
22 | Cn1ccnc1CNCC1CCCN1c1cccnn1 (stereo not given) | -11.3

Row | SMILES | cytotoxicity at 10 µM [%]
23 | O=C(c1cnccn1)N1CCN2C[C@H](Oc3cccc(F)c3)C[C@H]2C1 | 11.7
24 | Cc1nc(CN2CCc3ncnc(C4CCOC4)c3CC2)cs1 (stereo not given) | 3.05
25 | CC(=O)N1CCCN(C(=O)Cc2c(C)nc(C)[nH]c2=O)CC1 | -8.28
26 | OC(CNC1CCOCC1)c1ccc(Cl)c(F)c1 (stereo not given) | -1.12
27 | Cc1cc(CN2CC[C@H]3C[C@@H](c4nccs4)O[C@@H]3C2)no1 | -84.8
28 | O=C(CCCNCc1ccc(Cl)c2cccnc12)NC1CC1 | -4.76
29 | CC1CN(C)CCN1CC(=O)NCCOc1ccc(Cl)cc1 (stereo not given) | -8.69
30 | CCc1nc(C2CCCN2C(=O)c2ccc3c(c2)nc(C)n3C)no1 (stereo not given) | 3.54
31 | O=C(c1ccno1)N1CC2(CCC(C(=O)N3CCCC3)O2)C1 (stereo not given) | -157
32 | NC(=O)c1cccc(C2CCN(c3ncccn3)CC2)n1 | 0.00505
33 | CCCNC(=O)c1nc2c(o1)CN(C(C)=O)C2 | -70.6
34 | COCCN1CCC2(CCCN(c3ncccn3)C2)C1 (stereo not given) | 1.36
35 | CNC(=O)C1(CCCc2cnccn2)CCN1CCc1ccccc1 (stereo not given) | -1.23
36 | CC(=O)N1CCC[C@@H](NCc2ccc(F)cc2)[C@@H]1c1ccc(C)s1 | -22.1
37 | Cc1ccc(-c2cc(CNC(=O)N3CCSCC3)on2)cc1 | 2.7
38 | O=C(CCN1C(=O)CCC1=O)Nc1cnn(-c2ccccc2Cl)c1 | -9.56
39 | COc1ccc(C(C)NCc2cscn2)cc1Cn1cccn1 (stereo not given) | 3.01
40 | Cc1nn2c(N3CCC(O)CC3)cc(-c3ccccc3)nc2c1C | -6.54
41 | CNC(C(=O)OC)c1cc(F)ccc1F (stereo not given) | -1.07
42 | Cc1nccn1C1CCCN(C(=O)c2cc(Cl)c3c(c2)OCO3)C1 (stereo not given) | -2.78
43 | C1CC(c2noc(C3CC3)n2)N(Cc2nnc(C3CC3)o2)C1 (stereo not given) | -5.83
44 | OC(CN1CCN(CC2CC2)CC1)c1ccc(Br)cc1 (stereo not given) | -8.69

Row | SMILES | cytotoxicity at 10 µM [%]
45 | Fc1ccc(-c2c[nH]c([C@@H]3COCCN3)n2)cc1 | -0.0368
46 | CCOC(=O)CCCN1CCCC(C(=O)Nc2ccc(Cl)cn2)C1 (stereo not given) | 2.69
47 | O=C1CC[C@H]2[C@H](CCN2S(=O)(=O)C2CC2)N1CCN1CCCC1 | -88.9
48 | COc1cc(N2CC[C@@H]3OCCN(C)[C@H]3CC2)ncn1 | -96.6
49 | Cc1ccccc1CN1CCN(C(=O)CN2CCOC2=O)CC1 | -8.03
50 | CC[C@@H]1N(Cc2ccc(C)s2)CCC[C@]12CCC(=O)N2C | 4.94
51 | CC[C@H](C)[C@H](N)C(=O)N1CC(=O)c2sc(Nc3ccc(F)cc3)nc2C1 | -1.44
52 | CC(C)c1cc(N2CCC(N)CC2)n2nccc2n1 | -18.1
53 | Cc1nn(C)c(C)c1C1COCCN1C(=O)CSC(C)(C)C (stereo not given) | 4.22
54 | CC(C)CN1C(=O)CCC12CCC(NC(=O)NCc1cccnc1)CC2 (stereo not given) | -118
55 | O=C(c1csc(-c2nnc[nH]2)n1)N1CCCCC1Cn1cccn1 (stereo not given) | -4.49
56 | COc1ccc(C(=O)C2CCCN(c3cnccn3)C2)c(C)c1 (stereo not given) | -2.69
57 | c1cnnc(NCC2CN(Cc3ccon3)CCO2)c1 (stereo not given) | -32.2
58 | Cc1nc(CN2CCOC3(CCCN(c4nccs4)C3)C2)cs1 (stereo not given) | 16.3
59 | O=C1CC[C@H]2[C@H](CCN2C(=O)C2CCCO2)N1CCN1CCCC1 (stereo not given in full) | -4.66
60 | Cc1cc(C(F)(F)F)nc(CNC(=O)CCC2CCCCN2C)n1 (stereo not given) | -59
61 | O=C(NC1CCC1)[C@@H]1C[C@@H]2CCN(CCc3ccccc3)C[C@H]2O1 | -72.7
62 | CN(C)C(=O)CN1CCC(c2nnc(Cn3cccn3)n2C2CC2)CC1 | -6.65
63 | CCCC(=O)Nc1cccc(C(=O)N(C)CCCC2CCCO2)c1 (stereo not given) | 1.03
64 | CC(=O)N1[C@H](Cn2cncn2)C[C@@H]2CN(Cc3ccccn3)CC[C@@H]21 | 0.732
65 | CSc1nc2cc(C)n(CC(=O)Nc3nccs3)c2c(=O)n1CC(C)C | -12.6
66 | CNC(=O)C1CCC(NC(=O)N(C)Cc2c(C)noc2C)CC1 (stereo not given) | -13.7

Row | SMILES | cytotoxicity at 10 µM [%]
67 | Cc1cn2nc(N3CCCC3C(=O)N3CCN(C)CC3)sc2n1 (stereo not given) | -12.6
68 | COCCNC(=O)c1cc(S(=O)(=O)N2CCCCCC2)cs1 | -14.8
69 | CN1C(=O)CC2(CCNCC2)c2ccccc21 | -3.92
70 | Cn1ccnc1CNC(=O)N1CCCC(Cc2nccn2C)C1 (stereo not given) | 2.63
71 | COCC1COCCC12CCN(C(=O)Cc1ccc(F)cc1)CC2 (stereo not given) | 1.68
72 | CCc1nnc2n1CCN(C(=O)c1cnn(C)c1C1CC1)C2 | -6.93
73 | CCCNC(=O)Nc1cc2c(cc1SC)OCCO2 | -19
74 | Cc1cc(C(=O)N2CCC(Nc3cccnc3)CC2)c(C)s1 | -141
75 | CCCOc1ccc(Cl)cc1NC(=O)NCCC(=O)N(C)C | -0.734
76 | CCn1ncc2c1C(COC)CN(Cc1cnn(C)c1)C2 (stereo not given) | 1.49
77 | O=C(NCC1CC[C@@]2(CNCCOC2)O1)c1cnccn1 (stereo not given in full) | 9.44
78 | CS(=O)(=O)N1CCC(C(=O)NC(Cc2ccsc2)c2nccs2)CC1 (stereo not given) | 4.04
79 | COc1nccc(N2CC[C@@H](N3CCC(O)CC3)[C@H](O)C2)c1C#N | -152
80 | Cc1ccccc1CN(CCN(C)C)C(=O)c1ccc2nccn2c1 | -2.36
81 | Cc1nnc(N2CCCC3(CN(c4ccccn4)CCO3)C2)o1 (stereo not given) | -98.8
82 | O=C(NCc1nnc2n1CCC2)N1CCC2(CCCCC2)CC1 | 11
83 | Cc1nn(C)c(C)c1NC(=O)CN1CCN(c2nccs2)C(C)C1 (stereo not given) | -5.55
84 | c1ncn(CC2CCCN(Cc3nc(C4CC4)no3)C2)n1 (stereo not given) | -12.9
85 | Cc1noc(C)c1CN1CCN(C(=O)Cn2cncn2)CC1 | -3.52
86 | CS(=O)(=O)N1CC[C@@H](CC(=O)O)[C@@H](CC2=NCCc3cc(F)ccc32)C1 | 0.699
87 | O=C(C1CNCCN1C(=O)CCOc1ccccc1)N1CCCC1 (stereo not given) | -7.42
88 | COC(=O)c1cccc(C(=O)N2CCN(c3ccc(Cl)cc3)CC2)n1 | -7.55

Row | SMILES | cytotoxicity at 10 µM [%]
89 | c1cnc(N2CCC3(COCCN(CC4CC4)C3)C2)nc1 (stereo not given) | 0.668
90 | N#CCCN(CCC#N)C(=O)CN(C1CC1)C1CCc2ccccc21 (stereo not given) | 5.92
91 | Cc1cc(NC(=O)CN2CCn3c(nnc3C3CC3)C2)n(C)n1 | -14
92 | CCC(C)(NCC(=O)NC(=O)NC)c1nc(C)cs1 (stereo not given) | -4.36
93 | Cc1cc(S(=O)(=O)NC(=O)CCc2cccnc2)c(C)s1 | 8.28
94 | Cc1ccc(C(=O)NCCNc2ncccc2C#N)c(=O)[nH]1 | -7.44
95 | COCCN1CCN(C(C(=O)O)c2ccc(SC)cc2)CC1 (stereo not given) | 1.75
96 | Cc1ccc(C(=O)N(C)Cc2cc(Br)cs2)cn1 | 9.06
97 | Cc1ccccc1OCCCC(=O)NCc1ccnc(O)c1 | 5.65
98 | CCCc1nc(N(C)Cc2cnc(NC)nc2)c2cnn(C)c2n1 | 3.42
99 | Cc1c(C2SCC(=O)Nc3c2cnn3C(C)(C)C)cnn1C (stereo not given) | -1.21
100 | CCN(CC)c1ncnc2c1CCN(C(=O)Cc1ccccn1)CC2 | 3.13
101 | Cc1cc(C(=O)N2CCn3cc(CN4CCCC4)nc3C2)no1 | -79.3
102 | OCC1CCN(C[C@@H]2CN(C3Cc4ccccc4C3)C[C@@H]2CO)CC1 | -2.02
103 | CCc1nc(C)c(C(=O)NCCNc2ncccc2C#N)s1 | -8.54
104 | Cc1ccc(CN2CCC3(CC2)CCN(C(=O)c2cccn2C)C3)cc1 | -2.6
105 | O=S(=O)(c1cn[nH]c1)N1CCC(O)(CN2CCOCC2)C1 (stereo not given) | 2.5
106 | COc1cccc(Nc2nc(-c3ccncc3)nc3c2CNCC3)c1 | -6.61
107 | Cc1noc(C(C)N2CCN(c3ncnc4ccccc34)CC2)n1 (stereo not given) | 17.7
108 | COC(=O)c1cc2c(=O)[nH]c(=O)n(CCc3ccccc3)c2nc1C | -4.74
109 | O=C(NCc1cc(O)ncn1)C1CCOc2ccccc2C1 (stereo not given) | -6.01
110 | CCn1cc(CN2CCC(O)(Cn3nc(C)ccc3=O)CC2)cn1 | -22.3

Source: ChEMBL document CHEMBL4513216, “Probing the Open Global Health Chemical Diversity Library for Multistage-Active Starting Points for Next-Generation Antimalarials” (ACS Infect Dis, 2020)
